Series [1] relates to Trypanosoma cruzi. The experiment in a line: Antitrypanosomal activity against Trypanosoma cruzi trypomastigote Y strain after 24 hrs by trypan blue exclusion assay.
The nature of series [2]: Cytotoxicity against BALB/c mouse splenocyte assessed as [3H]thymidine incorporation by beta-counting. The conditions noted are these: splenocytes, read-out: MNCC. In kind it is cell-based. In outline:
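Splenocytes from BALB/c mice were plated at 5 × 10⁶ cells per well in DMEM with FCS and gentamycin. Each compound was tested at […], in triplicate, from DMSO stock. Cells were given ³H-thymidine at 1 µCi per well for 24 h at 37 °C and 5% CO₂. Incorporation was compared with untreated wells. The reported value is the highest concentration reducing incorporation by less than 10%.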

In series [3] the test system is Trypanosoma cruzi. The experiment in a line: Antitrypanosomal activity against Trypanosoma cruzi Y strain.
Series [4] has as its system Mus musculus. The series is described as follows: Toxicity in mouse assessed as general toxicity at 100 mg/kg, ip after 72 hrs. More on the design: dose 100 mg/kg, route intraperitoneal. The format is organism-based. The settings on record: in vivo. In outline:
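Mice received a single intraperitoneal dose of 100 mg/kg. They were watched for 72 h for general toxicity signs, including behavior and feeding, and for survival. Controls received only 100 µL of 30% DMSO:70% H₂O (v/v).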

In the case of `CN(C)c1ccc(C(=C2C=CC(=[N+](C)C)C=C2)c2ccc(N(C)C)cc2)cc1` [GENTIAN VIOLET], in series [1] (read-out: IC50), the IC50 worked out at 2.1 µM. For the same compound, in series [2], the MNTC is < 1 µg/mL.
In the case of `CC(=O)Nc1ccc(/C=N/NC(=O)c2nc(-c3ccc([N+](=O)[O-])cc3)no2)cc1`, the IC50 in series [3] was > 150 µM. Further, the MNTC in series [2] is 33 µg/mL.
For the compound `CC(=O)Nc1ccc(/C=N/NC(=O)c2nc(-c3ccc(Cl)cc3)no2)cc1`, the IC50 in series [3] was > 150 µM. Also, the MNTC in series [2] was found to be 100 µg/mL.
For `CC(=O)Nc1ccc(/C=N/NC(=O)c2nc(-c3ccc(Br)cc3)no2)cc1`, in that order: > 150 µM and 33 µg/mL.
For `COc1ccc(-c2noc(C(=O)N/N=C/c3ccc(NC(C)=O)cc3)n2)cc1`, in that order: > 150 µM and 100 µg/mL.
Regarding `O=C(N/N=C/c1ccc(O)cc1)c1nc(-c2ccccc2)no1`, the results for the IC50 in series [3], in series [1] (read-out: IC50) and in series [1] (read-out: pIC50 (converted)) were 78.3 µM, 35.7 µM and 35.5 µM, respectively. Further, the MNTC in series [2] came out at 3.3 µg/mL.
For `O=C(N/N=C/c1ccc(O)cc1)c1nc(-c2ccc(O)cc2)no1`, in that order: 127 µM, 100 µM, 100 µM and 100 µg/mL.
For `COc1ccc(-c2noc(C(=O)N/N=C/c3ccc(O)cc3)n2)cc1`, in that order: 13.8 µM, 32.5 µM, 32.4 µM and 85 µM.
As for `O=C(Cn1ccnc1[N+](=O)[O-])NCc1ccccc1` [BENZNIDAZOLE], in series [1] (read-out: pIC50 (converted)), the IC50 was 5.01 µM. Also, the MNTC in series [2] was found to be 100 µg/mL.
Consider `O=C(N/N=C/c1ccc(O)cc1)c1nc(-c2ccc(F)cc2)no1`, for which the IC50 in series [3] is 21 µM; in series [1] (read-out: IC50) it was 16.7 µM; in series [1] (read-out: pIC50 (converted)), 16.6 µM. Further, the MNTC in series [2] was < 1.1 µg/mL.
For `CC(=O)Nc1ccc(/C=N/NC(=O)c2nc(-c3ccc(C)cc3)no2)cc1`, in that order: 9.8 µM, 3.9 µM, 3.89 µM and 30 µM.
For `O=C(N/N=C/c1ccc(O)cc1)c1nc(-c2ccc([N+](=O)[O-])cc2)no1`, the IC50 in series [3] was 25.2 µM; in series [1] (read-out: IC50), 21.3 µM; in series [1] (read-out: pIC50 (converted)) it was 21.4 µM. For the same compound, the MNTC in series [2] was < 1.1 µg/mL.
For `Cc1ccc(-c2noc(C(=O)N/N=C/c3ccc(O)cc3)n2)cc1`, in that order: 47.8 µM, 17.9 µM, 17.8 µM and < 1.1 µg/mL.
Regarding `O=C(N/N=C/c1ccc(O)cc1)c1nc(-c2ccc(Br)cc2)no1`, the IC50 in series [3] is 19.6 µM; in series [1] (read-out: IC50), 20.5 µM; in series [1] (read-out: pIC50 (converted)) it was 20.4 µM. Besides, the MNTC in series [2] stood at 97 µM. Besides, in series [4], the Activity result is recorded as “Non-toxic”.
For the compound `CC(=O)Nc1ccc(/C=N/NC(=O)c2nc(-c3ccc(F)cc3)no2)cc1`, the IC50 in series [3] was > 150 µM. The MNTC in series [2] was found to be 33 µg/mL.
As for `O=C(N/N=C/c1ccc(O)cc1)c1nc(-c2ccc(Cl)cc2)no1`, the IC50 in series [3] was 21.6 µM; in series [1] (read-out: IC50), 21.2 µM; in series [1] (read-out: pIC50 (converted)), 21.4 µM. Moreover, in series [2], the MNTC was < 1.1 µg/mL.
Regarding `CC(=O)Nc1ccc(/C=N/NC(=O)c2nc(-c3ccccc3)no2)cc1`, the values for the IC50 in series [3], in series [1] (read-out: IC50) and in series [1] (read-out: pIC50 (converted)) were 14.2 µM, 3.6 µM and 3.63 µM, respectively. Besides, in series [2], the MNTC came out at 95 µM. In addition, the Activity entry in series [4] is listed as “Non-toxic”.
In the case of `CC(=O)Nc1ccc(/C=N/NC(=O)c2nc(-c3ccc(O)cc3)no2)cc1`, the IC50 in series [3] is > 150 µM. Moreover, the MNTC in series [2] is 33 µg/mL.

The values above are taken from ChEMBL document CHEMBL1152555, “Design, synthesis and cruzain docking of 3-(4-substituted-aryl)-1,2,4-oxadiazole-N-acylhydrazones as anti-Trypanosoma cruzi agents” (Bioorg Med Chem, 2009).
